Reference: ChEMBL document CHEMBL4038349, “Synthesis and Evaluation of Asymmetric Acyclic Nucleoside Bisphosphonates as Inhibitors of Plasmodium falciparum and Human Hypoxanthine-Guanine-(Xanthine) Phosphoribosyltransferase” (J Med Chem, 2017)
Calls of active or inactive are those of the source. The calls are words filed in the database; no cut-off is given here.

Key:
[1] = Inhibition of Plasmodium falciparum HGPRT using PRib-PP as the substrate by spectrophotometric method
How it was run: (§1)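 Enzyme assays in 0.1 M Tris-HCl, 10 mM MgCl2, pH 7.4. Guanine fixed at 49 µM as non-variable substrate; PRib-PP varied 20-1400 µM at fixed inhibitor concentration; Hanes' plots. Ki from Km(app) = Km[1+[I]/Ki], assuming competitive inhibition; for Ki <2 µM, Km(app) measured at three inhibitor concentrations.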

[2] = target: T1, Hypoxanthine-guanine phosphoribosyltransferase (Homo sapiens, UniProt P00492); experiment: Inhibition of human HGPRT using PRib-PP as the substrate by spectrophotometric method; how it was run: as §1
T1 sequence (P00492 whole entry): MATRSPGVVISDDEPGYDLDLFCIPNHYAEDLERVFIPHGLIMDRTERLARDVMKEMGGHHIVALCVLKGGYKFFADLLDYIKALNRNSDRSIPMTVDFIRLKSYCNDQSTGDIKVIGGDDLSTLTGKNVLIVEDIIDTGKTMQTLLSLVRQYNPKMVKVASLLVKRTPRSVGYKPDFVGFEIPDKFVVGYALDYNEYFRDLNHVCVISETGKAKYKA

Plasmodium falciparum [3] = experiment: Inhibition of Plasmodium falciparum HGPRT using PRib-PP as the substrate at 33 uM by spectrophotometric method
[4] = Selectivity index, ratio of CC50 for human A549 cells to IC50 for Plasmodium falciparum D6; assay type: toxicity; details: read-out: Ratio CC50/IC50
How it was run: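 Ratio CC50/IC50. CC50: A549 cells, 4-day proliferation, Coulter counting. IC50: Pf D6 ring-stage cultures, 0.5% parasitemia, 2% hematocrit, hypoxanthine-free medium, ten 2-fold dilutions of phosphoramidate prodrugs for 96 h; [3H]-hypoxanthine added at ~48 h; IC50 by non-linear regression; at least two independent experiments, mean ±SD.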

Plasmodium falciparum [5] = experiment: Antimalarial activity against Plasmodium falciparum D6 infected in type O+ human RBC assessed as reduction in [3H]hypoxanthine incorporation preincubated for 48 hrs followed by [3H]hypoxanthine addition measured after 96 hrs; assay type: functional
How it was run: (§2)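 Ring-stage synchronized cultures (>90% early trophozoite, D-sorbitol) at 0.5% parasitemia, 2% hematocrit in hypoxanthine-free RPMI-1640-LPLF with 10% human plasma, 37°C under 5% O2/5% CO2/90% N2. Ten 2-fold serial dilutions of prodrug for 96 h. [3H]-hypoxanthine (0.2 μCi/well) added at ~48 h. IC50 from non-linear regression of incorporation versus log concentration. Mean (±SD) of at least two independent experiments.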

[6] = Cytotoxicity against human A549 cells after 4 days by Coulter counting method; assay type: cell-based
How it was run: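 Human lung carcinoma A549 cells seeded at 7500 cells/well, compounds added next day in serial dilutions; 4 days at 37°C, then cells trypsinized and counted. CC50 = concentration giving 50% inhibition of proliferation versus no-compound control, derived by extrapolation assuming semi-log dose-response.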

Plasmodium falciparum [7] = experiment: Antimalarial activity against chloroquine and pyrimethamine-resistant Plasmodium falciparum W2 infected in type O+ human RBC assessed as reduction in [3H]hypoxanthine incorporation preincubated for 48 hrs followed by [3H]hypoxanthine addition measured after 96 hrs; assay type: functional; how it was run: as §2
Plasmodium falciparum [8] = experiment: Inhibition of Plasmodium falciparum HGPRT using PRib-PP as the substrate at 50 uM by spectrophotometric method

Nc1nc2c(ncn2CC(COCCP(=O)(O)O)OCCP(=O)(O)O)c(=O)[nH]1 (stereo not given)
Ki [1]: 0.5 µM

Nc1nc2c(ccn2CC(COCCP(=O)(O)O)COCP(=O)(O)O)c(=O)[nH]1 (stereo not given)
Ki [2]: 0.1 µM
Ki [1]: 4 µM

O=c1[nH]cnc2c1ncn2CC(COCP(=O)(O)O)COCP(=O)(O)O
Ki [1]: 5 µM

O=c1[nH]cnc2c1ncn2CC(COCCP(=O)(O)O)OCCP(=O)(O)O (stereo not given)
inhibition (Plasmodium falciparum [3]): inactive
Ki [2]: 0.7 µM

CCOC(=O)[C@H](Cc1ccccc1)NP(=O)(CCOCC(COCP(=O)(N[C@@H](Cc1ccccc1)C(=O)OCC)N[C@@H](Cc1ccccc1)C(=O)OCC)Cn1c(Br)nc2c(=O)[nH]c(N)nc21)N[C@@H](Cc1ccccc1)C(=O)OCC (stereo not given in full)
selectivity ratio [4]: 27
IC50 (Plasmodium falciparum [5]): 5.6 µM
CC50 at 96 h [6]: 151 µM
IC50 (Plasmodium falciparum [7]): 8.3 µM

O=c1[nH]cnc2c1ccn2CC(COCCP(=O)(O)O)COCP(=O)(O)O (stereo not given)
Ki [2]: 4.6 µM
Ki [1]: 6 µM

CCOC(=O)[C@H](Cc1ccccc1)NP(=O)(CCOCC(Cn1cnc2c(=O)[nH]cnc21)OCCP(=O)(N[C@@H](Cc1ccccc1)C(=O)OCC)N[C@@H](Cc1ccccc1)C(=O)OCC)N[C@@H](Cc1ccccc1)C(=O)OCC (stereo not given in full)
selectivity ratio [4]: 25
IC50 (Plasmodium falciparum [5]): 3.6 µM
IC50 (Plasmodium falciparum [7]): 1.9 µM

O=c1[nH]cnc2c1nc(Br)n2CC(COCCP(=O)(O)O)COCP(=O)(O)O (stereo not given)
Ki [2]: 2.5 µM
inhibition (Plasmodium falciparum [8]): inactive

CCOC(=O)[C@H](Cc1ccccc1)NP(=O)(CCOCC(COCP(=O)(N[C@@H](Cc1ccccc1)C(=O)OCC)N[C@@H](Cc1ccccc1)C(=O)OCC)Cn1cnc2c(=O)[nH]cnc21)N[C@@H](Cc1ccccc1)C(=O)OCC (stereo not given in full)
selectivity ratio [4]: 59
IC50 (Plasmodium falciparum [5]): 1.4 µM
CC50 at 96 h [6]: 82 µM
IC50 (Plasmodium falciparum [7]): 3.2 µM

Nc1nc2c(ncn2CC(COCCP(=O)(O)O)COCP(=O)(O)O)c(=O)[nH]1 (stereo not given)
Ki [2]: 0.006 µM
Ki [1]: 0.07 µM

CCOC(=O)[C@H](Cc1ccccc1)NP(=O)(CCOCC(COCP(=O)(N[C@@H](Cc1ccccc1)C(=O)OCC)N[C@@H](Cc1ccccc1)C(=O)OCC)Cn1ccc2c(=O)[nH]cnc21)N[C@@H](Cc1ccccc1)C(=O)OCC (stereo not given in full)
CC50 at 96 h [6]: 20 µM

CCOC(=O)[C@H](Cc1ccccc1)NP(=O)(CCOCC(Cn1c(Br)nc2c(=O)[nH]c(N)nc21)OCCP(=O)(N[C@@H](Cc1ccccc1)C(=O)OCC)N[C@@H](Cc1ccccc1)C(=O)OCC)N[C@@H](Cc1ccccc1)C(=O)OCC (stereo not given in full)
CC50 at 96 h [6]: 188 µM

CCOC(=O)[C@H](Cc1ccccc1)NP(=O)(CCOCC(COCP(=O)(N[C@@H](Cc1ccccc1)C(=O)OCC)N[C@@H](Cc1ccccc1)C(=O)OCC)Cn1cnc2c(=O)[nH]c(N)nc21)N[C@@H](Cc1ccccc1)C(=O)OCC (stereo not given in full)
selectivity ratio [4]: 37
IC50 (Plasmodium falciparum [5]): 5.7 µM
CC50 at 96 h [6]: 212 µM
IC50 (Plasmodium falciparum [7]): 7.4 µM

Nc1nc2c(nc(Br)n2CC(COCCP(=O)(O)O)OCCP(=O)(O)O)c(=O)[nH]1 (stereo not given)
Ki [2]: 0.4 µM
Ki [1]: 0.9 µM

O=c1[nH]cnc2c1ncn2CC(COCCP(=O)(O)O)COCP(=O)(O)O (stereo not given)
Ki [2]: 1.8 µM
Ki [1]: 3 µM

CCOC(=O)[C@H](Cc1ccccc1)NP(=O)(CCOCC(COCP(=O)(N[C@@H](Cc1ccccc1)C(=O)OCC)N[C@@H](Cc1ccccc1)C(=O)OCC)Cn1c(Br)nc2c(=O)[nH]cnc21)N[C@@H](Cc1ccccc1)C(=O)OCC (stereo not given in full)
CC50 at 96 h [6]: 36 µM

CCOC(=O)[C@H](Cc1ccccc1)NP(=O)(CCOCC(COCP(=O)(N[C@@H](Cc1ccccc1)C(=O)OCC)N[C@@H](Cc1ccccc1)C(=O)OCC)Cn1ccc2c(=O)[nH]c(N)nc21)N[C@@H](Cc1ccccc1)C(=O)OCC (stereo not given in full)
selectivity ratio [4]: 59
IC50 (Plasmodium falciparum [5]): 1.8 µM
CC50 at 96 h [6]: 106 µM
IC50 (Plasmodium falciparum [7]): 6.5 µM

Nc1nc2c(nc(Br)n2CC(COCCP(=O)(O)O)COCP(=O)(O)O)c(=O)[nH]1 (stereo not given)
Ki [2]: 0.1 µM
Ki [1]: 2 µM
